According to ChEMBL document CHEMBL4340526, “Discovery and Mechanistic Study of Tailor-Made Quinoline Derivatives as Topoisomerase 1 Poison with Potent Anticancer Activity” (J Med Chem, 2019):
Calls of active or inactive are those of the source. The rule behind the calls is not given here.

Columns and labels:
[1] = biological target: T1, DNA topoisomerase 1 (Homo sapiens, UniProt P11387); assay: Poison activity at TOP1 in human MCF7 cells assessed as decrease in relaxed supercoiled pBS(SK+) DNA mobility measured after 30 mins by ethidium bromide staining based agarose gel electrophoresis; format: cell-based
T1 sequence (P11387 whole entry): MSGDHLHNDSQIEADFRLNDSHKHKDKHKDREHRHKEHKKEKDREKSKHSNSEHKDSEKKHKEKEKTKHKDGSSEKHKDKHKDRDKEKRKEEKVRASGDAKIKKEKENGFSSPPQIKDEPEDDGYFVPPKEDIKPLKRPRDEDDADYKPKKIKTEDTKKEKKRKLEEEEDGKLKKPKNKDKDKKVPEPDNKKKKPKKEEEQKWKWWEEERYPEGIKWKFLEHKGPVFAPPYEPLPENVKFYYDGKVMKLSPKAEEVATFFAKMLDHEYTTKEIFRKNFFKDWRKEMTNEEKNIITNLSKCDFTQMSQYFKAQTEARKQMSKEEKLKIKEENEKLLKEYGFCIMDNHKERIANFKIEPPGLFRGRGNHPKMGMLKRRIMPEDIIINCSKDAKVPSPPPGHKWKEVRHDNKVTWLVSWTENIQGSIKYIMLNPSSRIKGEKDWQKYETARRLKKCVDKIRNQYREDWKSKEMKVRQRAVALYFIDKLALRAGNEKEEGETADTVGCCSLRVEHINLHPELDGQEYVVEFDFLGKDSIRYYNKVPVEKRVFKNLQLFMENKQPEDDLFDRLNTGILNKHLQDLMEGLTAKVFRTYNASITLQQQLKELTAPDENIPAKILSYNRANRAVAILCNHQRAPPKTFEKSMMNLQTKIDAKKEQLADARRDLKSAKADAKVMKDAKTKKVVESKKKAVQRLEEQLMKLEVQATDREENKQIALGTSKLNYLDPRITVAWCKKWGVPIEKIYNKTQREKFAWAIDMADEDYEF
Outline: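 The Top1 source is MCF7 whole-cell extract (endogenous enzyme). Extract is incubated with 0.3 μg supercoiled pBS (SK+) DNA and compound added together, 30 min at 37 °C, in relaxation buffer. Supercoiled and relaxed forms are separated on 1% agarose and percent relaxation inhibition is quantified. Triplicate, mean ± SD.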

[2] = biological target: T1, DNA topoisomerase 1; assay: Poison activity at recombinant human TOP1 expressed in baculovirus infected Sf9 insect cells assessed as decrease in relaxed supercoiled pBS(SK+) DNA mobility measured after 30 mins by ethidium bromide staining based agarose gel electrophoresis
Outline: (§1)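 Top1 is recombinant human enzyme purified from baculovirus-infected Sf-9 cells. Supercoiled pBS (SK+) DNA (90 fmol) is incubated with 30 fmol Top1 (3:1 DNA:enzyme molar ratio) in relaxation buffer, with compound added simultaneously, 30 min at 37 °C. Relaxed isomers are resolved on 1% agarose and percent relaxation inhibition is quantified. Triplicate, mean ± SD.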

[3] = Stability of the compound in human plasma assessed as parent compound remaining at […] measured after 2 hrs by LC-MS/MS analysis; format: ADME, cell-free; details: read-out: Stability
Outline: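 Plasma is thawed, spun at 1400 RCF for 15 min at 4 °C, and supernatant used. Compound (final 1 μM, diluted from acetonitrile/water stock) is incubated in human plasma 2 h at 37 °C with gentle shaking. Aliquots at 0, 15, 30, 60 and 120 min are precipitated with acetonitrile containing internal standard and analyzed by LC–MS/MS. The 0 min reference uses heat-inactivated plasma (56 °C, 45 min). Value is mean % remaining at 2 h.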

[4] = biological target: T2, DNA topoisomerase 1 (Homo sapiens) (UniProt P11387); assay: Poison activity at recombinant human TOP1 expressed in baculovirus infected Sf9 insect cells assessed as decrease in relaxed supercoiled pBS(SK+) DNA mobility at 100 uM measured after 30 mins by ethidium bromide staining based agarose gel electrophoresis relative to control; parameters: scale not given: the % may be the effect or the level left; outline: as §1
T2 sequence (whole entry): T1 sequence (P11387 whole entry)

[5] = biological target: T2, DNA topoisomerase 1 (Homo sapiens); assay: Poison activity at recombinant human TOP1 expressed in baculovirus infected Sf9 insect cells assessed as decrease in relaxed supercoiled pBS(SK+) DNA mobility at 10 uM measured after 30 mins by ethidium bromide staining based agarose gel electrophoresis relative to control; parameters: scale not given: the % may be the effect or the level left; outline: as §1
[6] = test system: MEF; assay: Cytotoxicity against TDP1-positive MEF cells assessed as reduction in cell viability measured after 72 hrs by MTT assay; format: functional, cell-based; details: Mus musculus
Outline: (§2)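 Cell lines are HCT116, HeLa, NIH:OVCAR-3, and primary TDP1+/+ and TDP1−/− mouse embryonic fibroblasts, each exposed to variable compound concentrations. Viability is measured by MTT. Percent inhibition at each concentration is calculated against untreated control, and IC50 is estimated from these values.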

[7] = test system: Calf thymus DNA; assay: Displacement of ethidium bromide from calf thymus DNA at 200 uM by fluorescence assay; format: nucleic-acid assay; details: Bos taurus
Outline: (§3)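 Ethidium displacement fluorescence at 25 °C in fluorescence buffer containing 1 μM EtBr and 5 nM calf thymus DNA, with compound titrated 0–300 μM. Emission is read at 590 nm with 510 nm excitation and plotted as % EtBr bound.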

[8] = Cytotoxicity against human NIH:OVCAR3 cells assessed as reduction in cell viability measured after 72 hrs by MTT assay; format: functional, cell-based; details: OVCAR-3, 72 h; outline: as §2
[9] = test system: MEF; assay: Cytotoxicity against TDP1-deficient MEF cells assessed as reduction in cell viability measured after 72 hrs by MTT assay; format: functional, cell-based; details: Mus musculus; outline: as §2
[10] = test system: DNA; assay: Binding affinity to Escherichia coli pBS(SK+) DNA assessed as TOP1-mediated unwinding effect at 20 to 200 uM measured after 15 mins by EtBr staining based agarose gel electrophoresis method; format: nucleic-acid assay
Outline: (§4)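 Relaxed pBS (SK+) substrate made by treating supercoiled plasmid with excess Top1, then proteinase K digestion at 37 °C, phenol/chloroform extraction and ethanol precipitation. Reactions hold 50 fmol relaxed DNA with compound (20, 50, 100, 200 μM) and are incubated 15 min at 37 °C. Read-out is 1% agarose gel stained with 0.5 μg/mL EtBr under UV, scoring net negative supercoiling.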

[11] = test system: HEK293; assay: Cytotoxicity against HEK293 cells assessed as reduction in cell viability measured after 72 hrs by MTT assay; format: cell-based; details: Homo sapiens, HEK293, 72 h
Outline: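 MTT cell survival assay in HEK293 cells (from the Developmental Therapeutics Program) exposed to a range of compound concentrations. Percent inhibition of viability at each concentration calculated relative to untreated control, and IC50 estimated from these values.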

[12] = test system: HCT-116; assay: Cytotoxicity against human HCT116 cells assessed as reduction in cell viability measured after 72 hrs by MTT assay; format: functional, cell-based; details: HCT-116, 72 h; outline: as §2
[13] = test system: DNA; assay: Binding affinity to Escherichia coli pBS(SK+) DNA assessed as TOP1-mediated unwinding effect at 50 to 200 uM measured after 15 mins by EtBr staining based agarose gel electrophoresis method; format: nucleic-acid assay; outline: as §4
[14] = test system: Calf thymus DNA; assay: Displacement of ethidium bromide from calf thymus DNA up to 300 uM by fluorescence assay; format: nucleic-acid assay; details: Bos taurus; outline: as §3
[15] = test system: Calf thymus DNA; assay: Displacement of ethidium bromide from calf thymus DNA at 50 uM by fluorescence assay; format: nucleic-acid assay; details: Bos taurus
Outline: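 Fluorescence ethidium displacement run at 25 °C with 1 μM EtBr and 5 nM calf thymus DNA in fluorescence buffer. Test compound titrated over 0–300 μM. EtBr emission read at 590 nm with excitation at 510 nm. Result expressed as % EtBr remaining bound.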

Row | Compound | IC50 [2] | other results
1 | COc1ccc(-c2ccc3ncc(-c4nnco4)c(NCCCN4CCOCC4)c3c2)cc1 | 1.79 µM | IC50 [1]: 2.51 µM; remaining at 2 h [3]: 83.4%
2 | COc1ccc(-c2ccc3ncc(-c4nnco4)c(NCCCn4ccnc4)c3c2)cc1OC | > 10 µM | 
3 | COc1ccc(-c2ccc3ncc(-c4nnco4)c(NCCN4CCOCC4)c3c2)cc1OC | > 10 µM | Activity [4]: 20%
4 | Cc1ccc(-c2ccc3ncc(-c4nnco4)c(NCCCN4CCOCC4)c3c2)cc1 | > 10 µM | 
5 | CC[C@@]1(O)C(=O)OCc2c1cc1n(c2=O)Cc2cc3ccccc3nc2-1 [CAMPTOTHECIN] |  | remaining at 2 h [3]: 15.7%
6 | c1ccc(-c2ccc3ncc(-c4nnco4)c(NCCCn4ccnc4)c3c2)cc1 | > 10 µM | Activity [5]: 40%
7 | COc1ccc(-c2ccc3ncc(-c4nnco4)c(NCCCn4ccnc4)c3c2)c(C)c1 | > 10 µM | 
8 | COc1ccc(-c2ccc3ncc(-c4nnco4)c(NCCCn4ccnc4)c3c2)cc1 |  | IC50 [6]: 2.91 µM; Activity [7]: inactive; IC50 [8]: 2.35 µM; IC50 [9]: 1.02 µM; remaining at 2 h [3]: 93.3%; Activity [10]: inactive; IC50 [11]: 8.34 µM; IC50 [12]: 2.34 µM
9 | CNc1c(-c2nnco2)cnc2ccc(-c3ccc(OC)cc3)cc12 | > 10 µM | 
10 | COc1ccc(-c2ccc3ncc(-c4nnco4)c(NCCN4CCOCC4)c3c2)cc1 | > 10 µM | Activity [4]: 50%
11 | Oc1ccc(-c2ccc3ncc(-c4nnco4)c(NCCCn4ccnc4)c3c2)cc1 | > 10 µM | 
12 | COc1ccc(-c2ccc3ncc(-c4nnco4)c(NCCn4ccnc4)c3c2)cc1 | > 10 µM | 
13 | COc1cc([C@@H]2c3cc4c(cc3[C@@H](O[C@@H]3O[C@@H]5CO[C@@H](C)O[C@H]5[C@H](O)[C@H]3O)[C@H]3COC(=O)[C@H]23)OCO4)cc(OC)c1O |  | Activity [13]: inactive; Activity [14]: inactive
14 | CCOC(=O)c1cnc2ccc(-c3ccc(OC)c(OC)c3)cc2c1NCCCn1ccnc1 | > 10 µM | 
15 | CCOC(=O)c1cnc2ccc(-c3ccc(OC)cc3)cc2c1NCCCn1ccnc1 | > 10 µM | 
16 | COc1ccc(-c2ccc3ncc(-c4nnc(C)o4)c(NCCN4CCOCC4)c3c2)cc1 | > 10 µM | 
17 | COc1ccc(-c2ccc3ncc(-c4nnc(C)o4)c(NCCCn4ccnc4)c3c2)cc1 | > 10 µM | 
18 | COc1ccc(-c2ccc3ncc(-c4nnco4)c(NCCCn4ccnc4)c3c2)c(OC)c1 | > 10 µM | 
19 | COc1ccc(-c2ccc3ncc(-c4nnc(N)o4)c(NCCCn4ccnc4)c3c2)cc1 | > 10 µM | 
20 | COc1ccc(-c2ccc3ncc(-c4nnc(C)o4)c(NCCN4CCOCC4)c3c2)cc1OC | > 10 µM | 
21 | COc1cc(NS(C)(=O)=O)ccc1Nc1c2ccccc2nc2ccccc12 |  | Activity [13]: Active; Activity [15]: Active
22 | Fc1ccc(-c2ccc3ncc(-c4nnco4)c(NCCCn4ccnc4)c3c2)cc1 | > 10 µM | 
23 | COc1ccccc1-c1ccc2ncc(-c3nnco3)c(NCCCn3ccnc3)c2c1 | > 10 µM | 
24 | N#Cc1ccc(-c2ccc3ncc(-c4nnco4)c(NCCCn4ccnc4)c3c2)cc1 | > 10 µM | 
25 | COc1ccc(-c2ccc3ncc(-c4nnco4)c(NCCCN4CCOCC4)c3c2)cc1OC | > 10 µM | 
